Experimental data: ChEMBL document CHEMBL4138165, “Design, synthesis and biological evaluation of new β-carboline-bisindole compounds as DNA binding, photocleavage agents and topoisomerase I inhibitors” (Eur J Med Chem, 2018)
Active and inactive are the calls of the source. No cut-off for these calls is given here.

Columns and labels:
Calf thymus DNA = experiment: Binding affinity to calf thymus double stranded DNA at 5 uM by ostwald viscometer; format: nucleic-acid assay; details: Bos taurus
MCF7 = experiment: Antiproliferative activity against human MCF7 cells after 48 hrs by MTT assay; format: functional, cell-based; details: MCF7, 48 h
DU-145 = experiment: Antiproliferative activity against human DU145 cells after 48 hrs by MTT assay; format: functional, cell-based; details: DU-145, 48 h
A549 = experiment: Antiproliferative activity against human A549 cells after 48 hrs by MTT assay; format: functional, cell-based; details: A549, 48 h
NIH3T3 = experiment: Antiproliferative activity against mouse NIH/3T3 cells after 48 hrs by MTT assay; format: functional, cell-based; details: NIH3T3, 48 h
HeLa = experiment: Antiproliferative activity against human HeLa cells after 48 hrs by MTT assay; format: functional, cell-based
[1] = molecular target: T1, Topoisomerase I (Bos taurus) (UniProt Q2HPH0); experiment: Inhibition of calf thymus DNA topoisomerase 1 at 20 uM using pBR322 DNA as substrate after 30 mins by agarose gel electrophoresis method
T1 sequence (whole entry): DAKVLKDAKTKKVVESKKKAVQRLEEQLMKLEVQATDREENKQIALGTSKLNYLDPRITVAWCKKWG

DNA [2] = experiment: Induction of Escherichia coli pBR322 DNA cleavage at 20 uM incubated in dark condition by agarose gel electrophoresis; format: nucleic-acid assay
In short: (§1)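 pBR322 plasmid DNA was incubated with 20 µM ligand, either in the dark or under UV-light irradiation for 1 h. Products were separated by gel electrophoresis. Irradiated DNA solution alone served as the control.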

DNA [3] = experiment: Induction of Escherichia coli pBR322 DNA cleavage at 20 uM incubated in presence of UV-light for 1 hr by agarose gel electrophoresis; format: nucleic-acid assay; in short: as §1

SMILES	Activity (Calf thymus DNA)	IC50 (MCF7) [µM]	IC50 (DU-145) [µM]	IC50 (A549) [µM]	IC50 (NIH3T3) [µM]	IC50 (HeLa) [µM]	inhibition [1]	Activity (DNA [2])	Activity (DNA [3])
CCOc1ccc(-c2nc3cc(-c4nc5cc(N6CCN(C)CC6)ccc5[nH]4)ccc3[nH]2)cc1	inactive								
CC[n+]1c(-c2ccccc2)c2cc(N)ccc2c2ccc(N)cc21	Active								
COc1ccc(-c2nc(C(c3c[nH]c4ccc(OC)cc34)c3c[nH]c4ccc(OC)cc34)cc3c2[nH]c2ccccc23)cc1		29.9	16.3	18.1	102	32.5			
Cc1[nH]c2ccc([N+](=O)[O-])cc2c1C(c1cc2c([nH]c3ccccc32)c(-c2ccc(F)cc2)n1)c1c(C)[nH]c2ccc([N+](=O)[O-])cc12		27.7	16.9	18.6	102	31.5			
COc1ccc(-c2nc(C(c3c(C)[nH]c4ccc([N+](=O)[O-])cc34)c3c(C)[nH]c4ccc([N+](=O)[O-])cc34)cc3c2[nH]c2ccccc23)cc1		25.3	16.6	11.7	126	21.5			
COc1cc(-c2nc(C(c3c[nH]c4ccc(F)cc34)c3c[nH]c4ccc(F)cc34)cc3c2[nH]c2ccccc23)cc(OC)c1OC		13.6	10.1	16.9	118	12.2			
COc1cc(-c2nc(C(c3c[nH]c4ccc([N+](=O)[O-])cc34)c3c[nH]c4ccc([N+](=O)[O-])cc34)cc3c2[nH]c2ccccc23)cc(OC)c1OC		16.3	11.9	17.1	128	14.2			
Cc1ccc(-c2nc(C(c3c[nH]c4ccccc34)c3c[nH]c4ccccc34)cc3c2[nH]c2ccccc23)cc1		18.1	13.7	10	101	14.3			
COc1ccc(-c2nc(C(c3c[nH]c4ccccc34)c3c[nH]c4ccc(C#N)cc34)cc3c2[nH]c2ccccc23)cc1 (stereo not drawn)		28.9	14.8	13.7	119	30.9			
Cc1ccc(-c2nc(C(c3c[nH]c4ccc(C#N)cc34)c3c[nH]c4ccc(C#N)cc34)cc3c2[nH]c2ccccc23)cc1		17.4	7.32	11	60.6	16			
COc1ccc(-c2nc(C(c3c[nH]c4ccc(Br)cc34)c3c[nH]c4ccc(Br)cc34)cc3c2[nH]c2ccccc23)cc1		18.6	2.63	9.24	86.3	15			
CC[C@@]1(O)C(=O)OCc2c1cc1n(c2=O)Cc2cc3ccccc3nc2-1							Active		
COc1ccc(-c2nc(C(c3c[nH]c4ccc([N+](=O)[O-])cc34)c3c[nH]c4ccc([N+](=O)[O-])cc34)cc3c2[nH]c2ccccc23)cc1		50.1	9.31	10.4	118	18			
COc1cccc2c1C(=O)c1c(O)c3c(c(O)c1C2=O)C[C@@](O)(C(=O)CO)C[C@@H]3O[C@H]1C[C@H](N)[C@H](O)[C@H](C)O1 [DOXORUBICIN]		2.18	2.13			1.73			
Fc1ccc(-c2nc(C(c3c[nH]c4ccc(F)cc34)c3c[nH]c4ccc(F)cc34)cc3c2[nH]c2ccccc23)cc1		19.8	15.8	18.5	114	18.1			
Fc1ccc(-c2nc(C(c3c[nH]c4ccc(Br)cc34)c3c[nH]c4ccc(Br)cc34)cc3c2[nH]c2ccccc23)cc1		18.3	7.74	8.3	90.1	9.5			

SMILES	Activity (Calf thymus DNA)	IC50 (MCF7) [µM]	IC50 (DU-145) [µM]	IC50 (A549) [µM]	IC50 (NIH3T3) [µM]	IC50 (HeLa) [µM]	inhibition [1]	Activity (DNA [2])	Activity (DNA [3])
COc1ccc2[nH]cc(C(c3cc4c([nH]c5ccccc54)c(-c4cc(OC)c(OC)c(OC)c4)n3)c3c[nH]c4ccccc34)c2c1 (stereo not drawn)		44.2	19.5	20.4	100	39.8			
COc1ccc(-c2nc(C(c3c[nH]c4ccc(F)cc34)c3c[nH]c4ccc(F)cc34)cc3c2[nH]c2ccccc23)cc1		30.6	8.33	27.6	94.4	35.5			
O=[N+]([O-])c1ccc2[nH]cc(C(c3cc4c([nH]c5ccccc54)c(-c4ccc(F)cc4)n3)c3c[nH]c4ccc([N+](=O)[O-])cc34)c2c1		14.4	1.92	6.32	64.2	12.8	Active	Not Active	inactive
COc1cc(-c2nc(C(c3c(C)[nH]c4ccc([N+](=O)[O-])cc34)c3c(C)[nH]c4ccc([N+](=O)[O-])cc34)cc3c2[nH]c2ccccc23)cc(OC)c1OC		33.1	20.7	31.7	105	22.6			
N#Cc1ccc2[nH]cc(C(c3cc4c([nH]c5ccccc54)c(-c4ccc(F)cc4)n3)c3c[nH]c4ccccc34)c2c1 (stereo not drawn)		26.3	2.34	15.7	58.1	17.1			
COc1cc(-c2nc(C(c3c[nH]c4ccccc34)c3c[nH]c4ccccc34)cc3c2[nH]c2ccccc23)cc(OC)c1OC		34.9	12.8	22.7	92.9	21.4			
COc1cc(-c2nc(C(c3c[nH]c4ccc(Br)cc34)c3c[nH]c4ccc(Br)cc34)cc3c2[nH]c2ccccc23)cc(OC)c1OC		33.4	14.7	21.8	64.3	15.8			
COc1ccc2c(c1)[nH]c1c(C)nccc12 [HARMINE]		10.8	12	7.76		16.2			
Cc1ccc(-c2nc(C(c3c[nH]c4ccc(F)cc34)c3c[nH]c4ccc(F)cc34)cc3c2[nH]c2ccccc23)cc1		14.2	5.81	14.2	66.2	12.4			
COc1cc(-c2nc(C(c3c[nH]c4ccccc34)c3c[nH]c4ccc(C#N)cc34)cc3c2[nH]c2ccccc23)cc(OC)c1OC (stereo not drawn)		11.8	19	19.3	57.2	9.86			
Cc1ccc(-c2nc(C(c3c[nH]c4ccc([N+](=O)[O-])cc34)c3c[nH]c4ccc([N+](=O)[O-])cc34)cc3c2[nH]c2ccccc23)cc1		16.9	6	6.92	145	10.9			
COc1ccc2[nH]cc(C(c3cc4c([nH]c5ccccc54)c(-c4ccc(F)cc4)n3)c3c[nH]c4ccc(OC)cc34)c2c1		34.6	10.6	14.6	110	23.7			
COc1ccc2[nH]cc(C(c3cc4c([nH]c5ccccc54)c(-c4ccc(C)cc4)n3)c3c[nH]c4ccc(OC)cc34)c2c1		27.4	23.1	30.1	59.3	33.8			
Cc1ccc(-c2nc(C(c3c(C)[nH]c4ccc([N+](=O)[O-])cc34)c3c(C)[nH]c4ccc([N+](=O)[O-])cc34)cc3c2[nH]c2ccccc23)cc1		22.8	15	21.1	52.1	28.1			
COc1ccc(-c2nc(C(c3c[nH]c4ccccc34)c3c[nH]c4ccccc34)cc3c2[nH]c2ccccc23)cc1		38.1	12.8	13.5	83.2	26.2			
